Assay outcomes: PubChem, several laboratories
m-calpain inh = inhibitors of pig calpain II, primary screen, biochemical, fluorogenic peptide substrate, 1536-well | purified calpain II, 30 min | inhibition, % at 16 µM | hit rate 0.37% among 220,000 | AID 1236, 2008;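 active means inhibition above about 50%, limit read from the data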
hK5 inh = human KLK5 protease inhibitors, primary screen, biochemical, 1536-well. Kallikrein-5 (Homo sapiens), Q9Y337. recombinant hK5, fluorogenic AMC substrate cleavage. inhibition, % at 5 µM. hit rate 0.59% among 210,000. AID 873, 2007;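 active means inhibition of 40% or more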;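 further: 0% = enzyme controls without compound and 100% = no-enzyme blanks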
FXIIa inh = human FXIIa protease inhibitors, primary screen, biochemical, 1536-well; purified FXIIa, Boc-QGR-AMC fluorogenic substrate, 2 h; inhibition, % at 5 µM; hit rate 0.3% among 220,000; AID 800, 2007; in the data active means inhibition above about 40%;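 further: 0% = enzyme with no compound and 100% = blank without enzyme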
Target sequence (P00748 20-372 limits assumed): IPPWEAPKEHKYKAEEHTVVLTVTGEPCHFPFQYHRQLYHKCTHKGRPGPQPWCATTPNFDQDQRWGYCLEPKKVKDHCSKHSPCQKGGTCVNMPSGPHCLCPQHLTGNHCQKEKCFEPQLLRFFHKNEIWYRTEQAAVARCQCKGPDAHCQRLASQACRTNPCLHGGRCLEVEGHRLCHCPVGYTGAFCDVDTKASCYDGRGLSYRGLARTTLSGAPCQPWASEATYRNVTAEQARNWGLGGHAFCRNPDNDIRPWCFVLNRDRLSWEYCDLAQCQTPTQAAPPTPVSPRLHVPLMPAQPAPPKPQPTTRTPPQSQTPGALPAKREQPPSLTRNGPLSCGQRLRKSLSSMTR
Target sequence (P00748 373-615 limits assumed): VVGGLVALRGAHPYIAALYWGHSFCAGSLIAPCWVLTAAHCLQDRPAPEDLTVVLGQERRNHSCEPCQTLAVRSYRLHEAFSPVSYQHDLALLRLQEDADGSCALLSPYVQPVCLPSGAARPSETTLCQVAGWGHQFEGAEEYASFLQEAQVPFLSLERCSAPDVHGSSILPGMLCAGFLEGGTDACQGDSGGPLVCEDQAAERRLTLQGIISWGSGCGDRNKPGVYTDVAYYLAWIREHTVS
FXIa inh = human FXIa protease inhibitors, primary screen, biochemical, 1536-well; Coagulation factor XI (Homo sapiens), P03951; purified FXIa, Boc-Glu-Ala-Arg-AMC fluorogenic substrate; inhibition, % at 5 µM; hit rate 0.14% among 220,000;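 active means inhibition of at least 40%; inactive means inhibition below 40%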;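 further: fluorescence of freed AMC excited at 355 nm; 0% = enzyme without compound and 100% = no enzyme blank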
thrombin 1536 = human alpha-thrombin inhibitors, primary screen, counter-screen for coagulation protease inhibitor project, biochemical, 1536-well, fluorogenic AMC substrate; Boc-VPR-AMC fluorogenic substrate cleavage; Prothrombin (Homo sapiens), P00734; inhibition, % at 5 µM; hit rate 0.26% among 220,000;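 active means inhibition at or above 40%; inactive means inhibition below 40%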;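 further: 0% = enzyme with no compound and 100% = wells without enzyme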
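Material: Human alpha-thrombin protein | Buffer or medium: pH 7.5 Tris-saline with Tween 20 | Reagent: Boc-VPR-AMC substrate, 15 µM final | Schedule: Reaction at ambient temperature | Detection: AMC fluorescence at 355 nm excitation and 460 nm emission | Evaluation: Percent inhibition scaled between no-compound controls and no-enzyme blanks | Controls: no-compound enzyme wells and no-enzyme blanks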
An asterisk follows results filed as active; i = inactive; nt = no result given. Rows were chosen to be rich in hits. Some 1.4% of all compounds tested hit in one or more screens of this group.

SMILES	m-calpain inh	hK5 inh	FXIIa inh	FXIa inh	thrombin 1536
C#CCNC(=O)C1=C[C@@H](C2CC2)C[C@@H](OCc2ccc(CO)cc2)O1	15	3	11	3	2
O=C(Nc1ccc(Cl)cc1)NC1CCCCC1Cc1ccco1 (configuration not stated)	53*	5	3	6	-2
CCN(CCNS(=O)(=O)c1ccc2c(c1)oc(=O)n2C)c1ccccc1	17	42*	6	-2	-5
Cn1c(NCc2ccccc2)nc2c1c(=O)n(Cc1ccc(Br)cc1)c(=O)n2C	78*	1	9	0	1
CC(C)c1ccc(/C=C/C2=NNC(=O)CC2)cc1	92*	12	5	-1	-2
CCOC(=O)C1C(C(=O)Nc2cccc(C(F)(F)F)c2)C1C(=O)NC(C)C (configuration not stated)	18	53*	34	39	19
Cc1ccccc1CN1CCc2c(OCC(=O)N3CCCc4ccccc43)cccc2C1=O	44	53*	9	13	1
O=C1OC(Nc2ncccn2)c2ccccc21 (configuration not stated)	1	42*	106*	8	14
NC(=O)COc1c(-c2ccccc2)oc2ccccc2c1=O	5	46*	16	8	3
COc1ccccc1C(=O)OCc1nc(N)nc(Nc2ccccc2C)n1	12	-7	0	-6	-15
CCOc1ccc(NC(=O)C(C)O)c(NS(=O)(=O)c2ccc(CCNC(C)=O)cc2)c1 (configuration not stated)	6	79*	-1	3	104*
CC(C)OCCCNC(=O)C1CCC(CNS(=O)(=O)c2ccccc2)CC1 (configuration not stated)	6	-9	26	8	2
CNC(=S)N1CCC(NC(=O)c2ccco2)CC1	-5	18	25	44*	29
COc1ccc(OC)c(C(=O)CSc2nc3c(c(=O)n(C)c(=O)n3C)n2C(C)C)c1	-2	-6	9	-1	1
CC1(C)CC(=O)C(C=Nc2ccccc2Sc2ccccc2)=C(O)C1	9	44*	2	1	8
Nn1c(SCC(=O)Nc2ccc3c(c2)OCO3)nnc1-c1ccncc1	-11	3	-4	-2	0
O=C(c1cccnc1)n1nc(-c2ccco2)nc1NCc1cccs1	16	0	8	2	97*
CC(C)c1ccc(C(=O)NN2C(=O)C3CCCCC3C2=O)cc1 (configuration not stated)	-6	-4	15	5	0
Cc1ccc(CSC2=NCCN2C(=O)c2ccco2)cc1	27	41*	1	-10	-5
CCOC(=O)C[n+]1c(C)sc2ccc(OC)cc21	9	-10	43*	9	1
COc1ccc(-c2cn(-c3ccc(C)cc3C)c(=O)[nH]2)cc1OC	39	49*	35	30	15
Cc1ccc(NC(CC(=O)c2ccccc2)c2ccc(F)cc2)cc1 (configuration not stated)	34	0	9	-1	0
O=C(Nc1ccc(C2=NCCN2)cc1)c1ccc(Cl)c(C(=O)Nc2ccc(C3=NCCN3)cc2)c1	-27	-2	5	-4	-3
CC1=C(C(=O)NCc2ccccn2)C2(CCC(C)CC2)OC1=O (configuration not stated)	0	115*	26	6	12
COC(=O)c1cc2occc2n1CC(=O)Nc1cc(OC)cc(OC)c1	-2	62*	27	2	18
SMILES	m-calpain inh	hK5 inh	FXIIa inh	FXIa inh	thrombin 1536
O=C(c1ccccc1Sc1ccc([N+](=O)[O-])cc1)N1CCCCC1	21	0	3	-7	0
O=C(Cc1cccs1)Nc1nnc(Cc2ccc(F)cc2)s1	-18	77*	31	15	23
COC(=O)c1cnn(-c2ccccc2)c1/C=N/NC(=S)Nc1ccc(Cl)cc1	38	1	6	18	-2
CCOc1ccc(NC(=O)CCC(=O)O)cc1	14	-1	14	4	-2
NS(=O)(=O)c1cccc(NC(=O)CSc2nc3ccccc3[nH]2)c1	4	-4	10	7	-2
COc1ccc(C(=O)/C=C/Sc2nc3ccccc3o2)cc1	2	-8	6	3	-5
Cc1nn(Cc2c(Cl)cccc2Cl)c(Cl)c1/C=N/NC(=O)c1cccnc1	-4	-13	21	12	-3
O=C(Nc1ccon1)c1cccc(S(=O)(=O)N2CCCCC2)c1	-23	8	4	-2	-3
O=C(COC(=O)C12CC3CC(CC(O)(C3)C1)C2)NCCc1ccc(Cl)cc1	-24	0	8	-2	101*
OC1C2(Cc3ccccc3)CN3CCN(C2)CC1(Cc1ccccc1)C3 (configuration not stated)	nt	110*	-4	-6	3
Nc1ccc(S(=O)(=O)N2CCCC2)cc1	7	-5	15	6	-2
Cc1cccc(C)c1OCC(O)CN (configuration not stated)	0	52*	6	11	19
CCN(CC)C(=O)c1ccc(NS(=O)(=O)c2ccc(/C=C/C(=O)O)cc2)cc1	24	44*	23	29	nt
Cc1ccc(O)c(-c2cc(-c3ccccc3[N+](=O)[O-])[nH]n2)c1	27	-4	27	22	1
C#CCOCCOCCOCCNc1nc(N2CCN(C(=O)Cn3cc(CCCCN)nn3)CC2)nc(N2CCN(C(=O)[C@H](C)n3cc(CCCN=C(N)N)nn3)CC2)n1	-8	1	7	-6	38
Cc1nnc(SCc2nnc(-c3ccccc3Br)o2)n1-c1ccccc1	-55	-21	1	-7	41*
COCc1c(C(=O)OC)nnn1-c1ccc(C(F)(F)F)cc1[N+](=O)[O-]	16	nt	10	-5	-3
COCCNc1ccc(N2C(=O)C3CCCCC3C2=O)cc1[N+](=O)[O-] (configuration not stated)	43	nt	8	0	0
CCCn1c(NCc2cccs2)nc2ccccc21	9	56*	24	9	17
COc1ccc(Nc2nc(NC(C)(C)C)nc(N3CCCC3)n2)c(OC)c1	-9	-23	3	-16	-1
N#C/C(=N\Nc1ccc(Cl)cc1)C(N)=S	-14	-4	4	-1	-9
CC(C)(C)c1nnc2cccc(Cl)n12	-10	-6	3	2	-3
COc1ccccc1NC(=S)N/N=C1\CC(C)(C)Oc2ccc(O)cc21	-22	57*	36	30	9
